Experimental findings from PubChem BioAssay are described below.

Calls of active or inactive are those of the source.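 How the source made its calls, unless noted: active means potentiation averaged over duplicate wells exceeding buffer-only control mean by more than 3 SD; inactive means the rest.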

The nature of assay [1]: thallium flux activation in parental CHO cells, counter-screen for KCNQ1 potentiator project (AID 493006;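 active means duplicate-averaged activation above buffer control mean plus 5 SD of those controls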). As to conditions: parental CHO-K1 cells, FluxOR thallium flux, at 10 µM; stronger effect = higher value. The method in brief:
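Material: parental CHO-K1 cells, FluxOR dye-loaded; Also added: Potassium/thallium depolarization pulse; Schedule: overnight 37 °C plating, 90 min dye, 20 min dark compound; Signal: kinetic FluxOR fluorescence, 10 s baseline, 110 s after stimulus.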

In assay [2] the target is Potassium voltage-gated channel subfamily KQT member 1 (Homo sapiens) (UniProt P51787). The experiment in a line: KCNQ1 potassium channel potentiators, confirmation, FluxOR thallium flux, CHO cells, duplicates (AID 493007).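 On outcome: cells depolarized by a potassium plus thallium sulfate stimulus after compound.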 As to conditions: KCNQ1 cell line, FluxOR thallium flux fluorescence, at 10 µM; stronger effect = higher value, % of reference activator effect, buffer zero. The method in brief: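 System: KCNQ1-expressing CHO cell line; technique: kinetic thallium influx fluorescence with FluxOR dye, 10 s baseline, 110 s post-stimulus; timing: dye 90 min then compound 20 min, both at room temperature; controls: buffer-only wells as 0% and R-L3 activator as 100%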

Assay [3] addresses Potassium voltage-gated channel subfamily KQT member 2 (Rattus norvegicus) (UniProt O88943). The experiment in a line: rat KCNQ2 channel potentiation, selectivity assay for KCNQ1 potentiator project, KCNQ2-CHO-K1 cells (AID 493009;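 active means mean duplicate potentiation above the buffer control mean plus 5 SD of buffer wells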;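 further: assay conditions were tuned for KCNQ1 rather than KCNQ2 modulators; signal is max minus min fluorescence divided by baseline after thallium stimulus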). The following applies: FluxOR thallium flux fluorescence, at 10 µM; stronger effect = higher value, scaled: buffer 0, activator control 100.
In assay [4] the target is Potassium voltage-gated channel subfamily KQT member 1 (Homo sapiens) (UniProt P51787). The experiment in a line: KCNQ1 channel current potentiators, confirmation, orthogonal assay for KCNQ1 potentiator project, IonWorks patch clamp, KCNQ1-CHO cells (AID 493184;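 active means current rise at least 3 SD above the untreated control mean in each of two repeat wells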). The following applies: automated patch clamp current, at 10 µM; stronger effect = higher value. The method in brief: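 Test system: KCNQ1-expressing CHO cells. Medium: pH 7.4 external bath. Probe or stimulus: voltage step from -90 mV holding to +40 mV, 2,000 ms. Compound: 10 µM final, single point. Detection: automated perforated-patch electrophysiology. Read-out: percent current increase versus pre-compound level. Repeats: two replicates.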

Assay [5] concerns the target Potassium voltage-gated channel subfamily E member 1 (Homo sapiens) + Potassium voltage-gated channel subfamily KQT member 1 (Homo sapiens) (UniProt P15382+P51787). The experiment in a line: KCNQ1/KCNE1 complex potentiators, confirmation, selectivity assay for KCNQ1 potentiator project, thallium flux, CHO-K1 KCNQ1/E1 cells (AID 493186;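 active means mean duplicate activation above the buffer control mean plus 5 SD of those controls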). The following applies: FluxOR thallium flux, at 10 µM; stronger effect = higher value. The method in brief:
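Material: CHO-K1 cells with KCNQ1/E1 / Timing: dye 90 min, compound 20 min, room temperature / Technique: kinetic thallium-sensitive FluxOR dye fluorescence / Read-out: percent activation scaled between buffer and R-L3 ratio signals / Replicates: tested in duplicate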

Potassium voltage-gated channel subfamily KQT member 1 (Homo sapiens), sequence (P51787 whole entry, looked up): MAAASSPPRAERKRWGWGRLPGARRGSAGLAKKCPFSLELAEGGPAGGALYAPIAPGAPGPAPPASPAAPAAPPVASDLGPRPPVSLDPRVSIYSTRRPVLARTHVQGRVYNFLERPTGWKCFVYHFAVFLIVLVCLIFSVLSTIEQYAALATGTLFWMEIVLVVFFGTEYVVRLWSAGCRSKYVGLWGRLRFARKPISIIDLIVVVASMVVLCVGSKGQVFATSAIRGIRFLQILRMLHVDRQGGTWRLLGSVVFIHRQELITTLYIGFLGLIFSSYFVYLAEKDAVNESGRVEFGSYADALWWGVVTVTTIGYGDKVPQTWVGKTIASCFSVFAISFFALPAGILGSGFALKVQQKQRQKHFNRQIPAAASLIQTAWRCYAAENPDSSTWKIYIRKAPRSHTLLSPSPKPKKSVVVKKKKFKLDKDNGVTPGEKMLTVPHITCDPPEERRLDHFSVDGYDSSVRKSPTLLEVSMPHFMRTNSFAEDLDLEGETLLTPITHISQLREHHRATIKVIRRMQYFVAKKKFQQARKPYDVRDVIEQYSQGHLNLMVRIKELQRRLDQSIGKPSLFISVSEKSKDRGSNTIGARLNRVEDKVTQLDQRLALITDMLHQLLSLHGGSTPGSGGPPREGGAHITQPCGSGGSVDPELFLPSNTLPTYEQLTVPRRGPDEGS
Potassium voltage-gated channel subfamily E member 1 (Homo sapiens) + Potassium voltage-gated channel subfamily KQT member 1 (Homo sapiens), sequence (P51787 whole entry, looked up): as the sequence (P51787 whole entry, looked up) above
Potassium voltage-gated channel subfamily KQT member 2 (Rattus norvegicus), sequence (O88943 whole entry, looked up): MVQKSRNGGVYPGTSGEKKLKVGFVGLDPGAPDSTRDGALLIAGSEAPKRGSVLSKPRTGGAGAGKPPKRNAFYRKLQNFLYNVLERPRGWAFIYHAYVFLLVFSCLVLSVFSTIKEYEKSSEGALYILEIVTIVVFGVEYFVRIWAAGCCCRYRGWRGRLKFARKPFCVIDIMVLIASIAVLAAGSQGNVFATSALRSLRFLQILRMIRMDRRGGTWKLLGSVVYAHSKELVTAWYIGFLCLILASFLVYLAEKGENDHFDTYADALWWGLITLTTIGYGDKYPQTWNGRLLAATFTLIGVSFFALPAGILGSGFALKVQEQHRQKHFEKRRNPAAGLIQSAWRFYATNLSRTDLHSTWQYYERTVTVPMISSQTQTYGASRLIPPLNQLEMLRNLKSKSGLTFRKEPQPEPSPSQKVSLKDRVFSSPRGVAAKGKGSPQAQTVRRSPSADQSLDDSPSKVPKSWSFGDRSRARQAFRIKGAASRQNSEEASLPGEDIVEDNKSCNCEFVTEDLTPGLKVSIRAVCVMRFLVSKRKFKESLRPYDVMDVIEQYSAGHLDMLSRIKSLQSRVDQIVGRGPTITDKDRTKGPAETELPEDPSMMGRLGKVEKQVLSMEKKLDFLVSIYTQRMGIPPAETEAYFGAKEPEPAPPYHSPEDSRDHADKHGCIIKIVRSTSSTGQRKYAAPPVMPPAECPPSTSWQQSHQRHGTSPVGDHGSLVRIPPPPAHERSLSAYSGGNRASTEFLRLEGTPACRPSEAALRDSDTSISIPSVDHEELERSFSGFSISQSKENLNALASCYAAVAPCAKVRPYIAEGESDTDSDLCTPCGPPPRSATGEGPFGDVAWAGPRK

With `O=C(Nc1nc(-c2cc(F)ccc2F)cs1)c1ccccn1`, the outcome in assay [1], in assay [2], in assay [3], in assay [4] and in assay [5] was inactive.

For `Cc1sc2ncnc(N3CCN(Cc4ccccc4)CC3)c2c1-c1ccccc1`, the result in assay [1], in assay [3], in assay [4] and in assay [5] was inactive. Moreover, in assay [2], the potentiation was 184% (active).

Turning to `COc1ccc(-c2csc(NC(=S)NC(=O)c3cccs3)n2)cc1Br`, the outcome in assay [1], in assay [2], in assay [3], in assay [4] and in assay [5] was inactive.

On to `O=C(CNS(=O)(=O)c1ccc([N+](=O)[O-])cc1)N/N=C\c1ccc(O)cc1`, for which the outcome in assay [1], in assay [4] and in assay [5] was inactive. Moreover, the potentiation in assay [2] is 24% (active); in assay [3], 154% (active).

As to `O=C(NC(=S)Nc1nc(-c2ccccc2)cs1)c1cccs1`, the result in assay [1], in assay [3], in assay [4] and in assay [5] was inactive. In addition, the potentiation in assay [2] is 38% (active).

Consider `CN(C1CCCCC1)S(=O)(=O)c1ccc(NC(=S)NC(=O)c2cccs2)cc1`, for which the result in assay [1], in assay [4] and in assay [5] was inactive. The potentiation in assay [2] was 30% (active); in assay [3] it was 155% (active).

On to `CC12CCC(C(=O)N(CSC(=S)N/N=C\c3ccccc3)C1=O)C2(C)C` (stereo not given), for which the outcome in assay [1], in assay [3], in assay [4] and in assay [5] was inactive. Also, the potentiation in assay [2] was 33.5% (active).

In the case of `O=C(NC(=S)N1CCCCCC1)c1ccccc1Cl`, the outcome in assay [1], in assay [4] and in assay [5] was inactive. For the same compound, the potentiation in assay [2] was 25% (active); in assay [3] it was 146% (active).

As to `COc1ccc(NC(=S)NCCC(c2ccccc2)c2ccccc2)c(OC)c1`, the outcome in assay [1], in assay [3], in assay [4] and in assay [5] was inactive. In addition, the potentiation in assay [2] is 72.5% (active).

Turning to `O=C(CSc1nnc(-c2ccccn2)n1-c1ccc(Cl)cc1)Nc1ccc2c(c1)OCO2`, the outcome in assay [1], in assay [2], in assay [3], in assay [4] and in assay [5] was inactive.

Regarding `CNC(=O)CC1C(=O)N(c2ccc(Cl)cc2)C(=S)N1CCc1ccc(OC)c(OC)c1` (stereo not given), the result in assay [1], in assay [2], in assay [3], in assay [4] and in assay [5] was inactive.

Take `CCN(Cc1ccccc1)C1CCN(Cc2ccccc2)CC1`: the result in assay [1], in assay [2], in assay [3], in assay [4] and in assay [5] was inactive.

Consider `OCCN(CCO)c1ccc(C(c2ccccc2Cl)c2ccc(N(CCO)CCO)cc2Cl)c(Cl)c1`, for which the result in assay [1], in assay [3], in assay [4] and in assay [5] was inactive. Moreover, in assay [2], the potentiation was 34.5% (active).

`S=C(Nc1ccc(Cl)cc1)c1nc2ccccc2s1`: the outcome in assay [1], in assay [3] and in assay [4] was inactive. Besides, in assay [2], the potentiation was 47.5% (active). In addition, the activation in assay [5] was 23.8% (active).

Take `COc1ccc(-c2nn(-c3ccccc3)cc2C(=O)NC(=S)NNC(=O)c2ccncc2)cc1`: the result in assay [1], in assay [3], in assay [4] and in assay [5] was inactive. Moreover, the potentiation in assay [2] was 17.5% (active).

For `CC(C)CNC(=S)NC(=O)c1ccc([N+](=O)[O-])cc1`, the outcome in assay [1], in assay [2], in assay [3], in assay [4] and in assay [5] was inactive.

Consider `O=C(CNC(=S)NC(=O)c1ccc(Br)o1)c1ccccc1`, for which the result in assay [1], in assay [2], in assay [3], in assay [4] and in assay [5] was inactive.

Take `S=c1[nH]nc(-c2ccco2)n1/N=C/C(Cl)=C/c1ccccc1`: the outcome in assay [1], in assay [3], in assay [4] and in assay [5] was inactive. Besides, the potentiation in assay [2] was 26% (active).

Consider `O=C(NC(=S)Nc1cc(C(F)(F)F)ccc1Cl)c1ccccc1`, for which the result in assay [1], in assay [2], in assay [3], in assay [4] and in assay [5] was inactive.

In the case of `CCOc1cccc(/C=N/NC(=O)C2CCCC2)c1O`, the outcome in assay [1], in assay [2], in assay [3], in assay [4] and in assay [5] was inactive.

With `NS(=O)(=O)c1ccc(Sc2ccc3c(c2)CCC3)nc1`, the result in assay [1], in assay [3], in assay [4] and in assay [5] was inactive. Besides, the potentiation in assay [2] was 22.5% (active).

For the compound `O=C1C(=O)N(CCCc2ccccc2)c2ccccc21`, the outcome in assay [1], in assay [2], in assay [3], in assay [4] and in assay [5] was inactive.

Consider `O=S(=O)(Nc1cccnc1)c1ccc(Cl)cc1`, for which the result in assay [1], in assay [2], in assay [3], in assay [4] and in assay [5] was inactive.

For the compound `O=[N+]([O-])c1ccc(S(=O)(=O)CC(CN2CCCCC2)N2CCCCC2)cc1` (stereo not given), the outcome in assay [1], in assay [2], in assay [3], in assay [4] and in assay [5] was inactive.

With `CCN(CC)S(=O)(=O)c1cccc(C(=O)N/N=C/c2cccc(O)c2O)c1`, the result in assay [1], in assay [2], in assay [3], in assay [4] and in assay [5] was inactive.

`S=c1[nH]nc(-c2ccco2)n1/N=C/c1cccc(Cl)c1Cl`: the outcome in assay [1], in assay [3], in assay [4] and in assay [5] was inactive. Moreover, in assay [2], the potentiation is 23.5% (active).

With `CN(Cc1ccccc1)C(=S)NC(=O)c1ccccc1`, the outcome in assay [1], in assay [4] and in assay [5] was inactive. Moreover, the potentiation in assay [2] was 21.5% (active); in assay [3], 157% (active).

With `CCN(CC)CCSc1nc2ccccc2c(=S)n1-c1ccccc1`, the outcome in assay [1], in assay [2], in assay [3], in assay [4] and in assay [5] was inactive.

For the compound `CCCCNC(=O)CCc1c(C)nc2c(c(C)nn2-c2ccccc2)c1C`, the outcome in assay [1], in assay [2], in assay [3], in assay [4] and in assay [5] was inactive.
